This note sets out measurements from ChEMBL document CHEMBL1681735, “One step synthesis of 2-hydroxymethylisoflavone and their osteogenic activity” (2011).

The subject of experiment [1] is Calvarial cell. Briefly: (§1) Induction of osteogenic activity in rat Calvarial cells assessed as fold increase in OCN gene expression after 48 hrs by qPCR relative to untreated control. The experiment is classed as functional. Summed up:
(§2)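 Osteoblasts cultured with or without compound for 48 h, then qPCR. Cycling: 95 °C 5 min, then 40 cycles of 94 °C 2 min, 62 °C 30 s annealing/extension and 72 °C 30 s. Normalized to GAPDH. Compared with vehicle-treated cells; mean SEM, n = 3.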
(Real-time PCR tracks product formation cycle by cycle.)

A short description of experiment [2]: (§3) Induction of osteogenic activity in rat Calvarial cells assessed as fold increase in Runx-2 gene expression after 48 hrs by qPCR relative to untreated control. Type of experiment: functional, Calvarial cell. Summed up:
as §2

Experiment [3] concerns Calvarial cell. Briefly: Induction of osteoblast differentiation in rat Calvarial cells assessed as increase in alkaline phosphatase activity at 10^-12 to 10^-6 M by spectrophotometry. The experiment is classed as functional, cell-based. Put shortly:
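Rat calvarial osteoblasts trypsinized at 70–80% confluence (0.02% trypsin-EDTA). 2 × 10³ cells seeded in α-MEM with 10% FBS plus 50 µg/ml ascorbate and 10 mM glycerophosphate. Exposed to 10^-12 to 10^-6 M for 48 h; isoformononetin 10^-8 M as positive control. Total ALP read at 405 nm with PNPP 10 mmol/L in diethanolamine buffer (1 mol/L, pH 9.8), 0.5 mmol/L MgCl₂. Mean SEM, n = 6.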

Experiment [4] deals with Calvarial cell. Briefly: (§4) Induction of osteogenic activity in rat Calvarial cells assessed as fold increase in BMP-2 gene expression after 48 hrs by qPCR relative to untreated control. Type of experiment: functional. Put shortly: as §2
Experiment [5] in a line: as §1. The experiment is classed as functional, Calvarial cell. Summed up:
as §2

Experiment [6] can be described thus: as §4. The experiment is classed as functional, Calvarial cell. Put shortly: as §2
The test system of experiment [7] is Calvarial cell. The description is as §3. The experiment is classed as functional. Summed up: as §2

Structures are written as SMILES. Activity calls are given as the source filed them. No cut-off for these calls is given here.

Regarding `O=c1c(-c2ccccc2)c(CO)oc2cc(O)ccc12`, the result with Calvarial cell [1] and in the experiment on Calvarial cell [4] was inactive. The “fold change (FC)” value in experiment [2] came out at 6.5. In addition, the result with Calvarial cell [3] was Active.

For the molecule `COc1ccc(-c2c(CO)oc3ccccc3c2=O)c(O)c1`, the “fold change (FC)” value worked out at 2 in experiment [5], 8 in experiment [2] and 2 in experiment [6]. In addition, the outcome in the experiment with Calvarial cell [3] was Active.

With `O=c1c(-c2ccccc2)c(CO)oc2ccccc12`, the outcome in the experiment on Calvarial cell [1] and in the experiment with Calvarial cell [7] was inactive. In addition, the outcome in the experiment with Calvarial cell [3] was Active. For the same molecule, the “fold change (FC)” value in experiment [6] came out at 2.5.

`COc1ccc(-c2c(CO)oc3cc(O)ccc3c2=O)cc1`: the result with Calvarial cell [1], with Calvarial cell [7] and in the experiment on Calvarial cell [4] was inactive. The outcome in the experiment with Calvarial cell [3] was Active.
